In ChEMBL document CHEMBL1143578, “From 1-acyl-beta-lactam human cytomegalovirus protease inhibitors to 1-benzyloxycarbonylazetidines with improved antiviral activity. A straightforward approach to convert covalent to noncovalent inhibitors” (J Med Chem, 2005):

Experiments:
[1] = system: HEL; assay: Cytotoxic concentration required to reduce HEL cell growth; format: functional; conditions: Homo sapiens
Summary of the method: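 HEL cells seeded at 5 × 10³ cells/well and allowed to proliferate 24 h, then exposed to a range of compound concentrations for 3 days at 37 °C. Cell number was counted with a Coulter counter. CC50 is the concentration giving 50% growth reduction versus untreated controls, read from plots of cell number (% of control) against concentration.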

[2] = system: HEL; assay: Effective concentration required to inhibit human cytomegalo virus Davis induced cytopathicity in HEL fibroblast cell line after 7 days of postinfection; format: functional, cell-based; conditions: 168 h
Summary of the method: (§1)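 Confluent HEL fibroblasts were infected with 100 PFU/well for 2 h, then residual virus was removed. Cells were incubated with a range of compound concentrations, in duplicate, for 7 days at 37 °C. Cells were ethanol-fixed and Giemsa-stained, and cytopathogenicity was scored microscopically. EC50 was read from plots of % cytopathogenicity against concentration.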

[3] = system: HEL; assay: Effective concentration required to reduce Varicella-Zoster virus 07/1(TK-) plaque formation after 5 days in HEL fibroblast cell line; format: functional, cell-based; conditions: Homo sapiens, 120 h
Summary of the method: (§2)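 Confluent HEL cells were inoculated with VZV at 20 PFU/well for 2 h. Residual virus was removed and varying compound concentrations were added in duplicate. Plaques were counted after 5 days. EC50 is the concentration halving plaque formation relative to untreated controls.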

[4] = system: HEL; assay: Effective concentration required to inhibit human cytomegalo virus AD-169 induced cytopathicity in HEL fibroblast cell line after 7 days of postinfection; format: functional, cell-based; conditions: 168 h; summary of the method: as §1
[5] = system: HEL; assay: Effective concentration required to reduce Varicella-Zoster virus OKA(TK) plaque formation after 5 days in HEL fibroblast cell line; format: functional, cell-based; conditions: Homo sapiens, 120 h; summary of the method: as §2
[6] = system: HEL; assay: Minimum cytotoxic concentration required to cause a microscopically visible alteration of HEL fibroblast cell morphology; format: functional; conditions: Homo sapiens
Summary of the method: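 HEL cell morphology was examined under the microscope after compound exposure. MCC is the lowest concentration producing a detectable alteration in morphology.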

SMILES: CNC(=O)[C@H](C)NC(=O)C1(Cc2ccccc2)CCN1C(=O)OCc1ccccc1 (stereo not given in full)
- CC50 [1]: > 50 µM
- EC50 [2]: 5 µM
- EC50 [3]: > 50 µM
- EC50 [4]: 7.4 µM
- EC50 [5]: > 50 µM
- MCC [6]: > 50 µM

SMILES: C[C@H](NC(=O)C1(Cc2ccccc2)CCN1C(=O)OCc1ccccc1)C(=O)OC(C)(C)C (stereo not given in full)
- CC50 [1]: 33 µM
- EC50 [2]: 4.4 µM
- EC50 [3]: > 16 µM
- EC50 [4]: 16 µM
- EC50 [5]: 16 µM
- MCC [6]: 80 µM

SMILES: COC(=O)[C@@]1(Cc2ccccc2)CCN1C(=O)N[C@@H](C)c1ccccc1
- CC50 [1]: > 50 µM
- EC50 [3]: > 50 µM
- EC50 [4]: > 20 µM
- EC50 [5]: > 50 µM
- MCC [6]: > 50 µM

SMILES: C[C@H](NC(=O)C1(Cc2ccccc2)CCN1C(=O)OCc1ccccc1)C(N)=O (stereo not given in full)
- CC50 [1]: 50 µM
- EC50 [2]: 32 µM
- EC50 [3]: > 80 µM
- EC50 [4]: 39 µM
- EC50 [5]: > 80 µM
- MCC [6]: ≥ 400 µM

SMILES: COC(=O)[C@]1(Cc2ccccc2)CCN1C(=O)N[C@@H](C)c1ccccc1
- CC50 [1]: > 50 µM
- EC50 [3]: 50 µM
- EC50 [4]: > 20 µM
- EC50 [5]: 50 µM
- MCC [6]: > 50 µM

SMILES: CC(C)(C)NC(=O)C1(Cc2ccccc2)CCN1C(=O)OCc1ccccc1 (stereo not given)
- CC50 [1]: 36 µM
- EC50 [2]: 4.4 µM
- EC50 [3]: > 16 µM
- EC50 [4]: 5.5 µM
- EC50 [5]: > 3.2 µM
- MCC [6]: ≥ 16 µM

SMILES: C[C@@H](NC(=O)N1CCC1(Cc1ccccc1)C(=O)OC(C)(C)C)c1ccccc1 (stereo not given in full)
- CC50 [1]: 57 µM
- EC50 [2]: 33 µM
- EC50 [3]: 25 µM
- EC50 [4]: 40 µM
- EC50 [5]: 36 µM
- MCC [6]: 400 µM

SMILES: C[C@H](NC(=O)C1(Cc2ccccc2)CCN1C(=O)OCc1ccccc1)C(=O)O (stereo not given in full)
- CC50 [1]: 124 µM
- EC50 [2]: > 80 µM
- EC50 [3]: > 80 µM
- EC50 [4]: > 400 µM
- EC50 [5]: > 80 µM
- MCC [6]: ≥ 400 µM

SMILES: COC(=O)N1CCC1(Cc1ccccc1)C(=O)N[C@@H](C)C(N)=O (stereo not given in full)
- CC50 [1]: > 200 µM
- EC50 [2]: > 400 µM
- EC50 [3]: 346 µM
- EC50 [4]: > 400 µM
- EC50 [5]: > 400 µM
- MCC [6]: > 400 µM

SMILES: O=C(OCc1ccccc1)N1CCC1(Cc1ccccc1)C(=O)NC1CCCCC1 (stereo not given)
- CC50 [1]: 37 µM
- EC50 [2]: 3.2 µM
- EC50 [3]: 5.1 µM
- EC50 [4]: 5.9 µM
- EC50 [5]: 7.8 µM
- MCC [6]: ≥ 16 µM

SMILES: COC(=O)[C@@]1(Cc2ccccc2)CC(=O)N1C(=O)N[C@@H](C)c1ccccc1
- CC50 [1]: > 50 µM
- EC50 [3]: > 50 µM
- EC50 [4]: > 50 µM
- EC50 [5]: > 50 µM
- MCC [6]: > 50 µM

SMILES: CC(C)(C)OC(=O)C1(Cc2ccccc2)CC(=O)N1C(=O)OCc1ccccc1 (stereo not given)
- EC50 [3]: 8 µM
- EC50 [5]: 12 µM
- MCC [6]: 50 µM

SMILES: C[C@@H](NC(=O)N1C(=O)C[C@@]1(Cc1ccccc1)C(=O)OC(C)(C)C)c1ccccc1
- EC50 [3]: 23 µM
- EC50 [5]: > 50 µM
- MCC [6]: 200 µM

SMILES: C[C@@H](NC(=O)N1C(=O)C[C@]1(Cc1ccccc1)C(=O)OC(C)(C)C)c1ccccc1
- EC50 [3]: > 50 µM
- EC50 [5]: > 50 µM
- MCC [6]: > 200 µM

SMILES: C[C@@H](NC(=O)N1C(=O)C[C@@]1(Cc1ccccc1)C(=O)O)c1ccccc1
- EC50 [2]: > 200 µM
- EC50 [3]: 151 µM
- MCC [6]: > 200 µM

SMILES: C[C@H](NC(=O)N1C(=O)C[C@@]1(Cc1ccccc1)C(=O)OC(C)(C)C)c1ccccc1
- EC50 [3]: 20 µM
- EC50 [5]: 37 µM
- MCC [6]: 200 µM

SMILES: C[C@@H](NC(=O)N1C(=O)C[C@]1(Cc1ccccc1)C(=O)O)c1ccccc1
- EC50 [3]: > 200 µM
- EC50 [5]: > 200 µM
- MCC [6]: 200 µM

SMILES: C[C@H](NC(=O)N1C(=O)C[C@]1(Cc1ccccc1)C(=O)O)c1ccccc1
- EC50 [2]: > 200 µM
- EC50 [3]: 111 µM
- MCC [6]: > 200 µM

SMILES: CC(C)(C)OC(=O)[C@]1(Cc2ccccc2)CC(=O)N1C(=O)Nc1ccccc1
- EC50 [2]: 50 µM
- EC50 [3]: 13 µM
- EC50 [4]: 50 µM
- EC50 [5]: 33 µM
- MCC [6]: 200 µM

SMILES: COC(=O)[C@]1(Cc2ccccc2)CC(=O)N1C(=O)N[C@@H](C)c1ccccc1
- CC50 [1]: > 50 µM
- EC50 [3]: > 50 µM
- EC50 [4]: > 50 µM
- EC50 [5]: > 50 µM
- MCC [6]: > 50 µM

SMILES: COC(=O)[C@H](C)NC(=O)C1(Cc2ccccc2)CCN1C(=O)OCc1ccccc1 (stereo not given in full)
- CC50 [1]: 50 µM
- EC50 [2]: > 80 µM
- EC50 [3]: > 80 µM
- EC50 [4]: > 80 µM
- EC50 [5]: > 80 µM
- MCC [6]: 400 µM

SMILES: CC(C)(C)OC(=O)C1(Cc2ccccc2)CCN1C(=O)OCc1ccccc1 (stereo not given)
- EC50 [2]: 0.6 µM
- EC50 [3]: > 2 µM
- EC50 [4]: 0.7 µM
- EC50 [5]: > 2 µM
- MCC [6]: 5 µM

SMILES: CC(C)(C)OC(=O)N1C(=O)CC1(Cc1ccccc1)C(=O)OC(C)(C)C (stereo not given)
- EC50 [2]: > 200 µM
- EC50 [4]: > 200 µM
- MCC [6]: > 200 µM

SMILES: C[C@H](NC(=O)N1C(=O)C[C@@]1(Cc1ccccc1)C(=O)O)c1ccccc1
- EC50 [3]: 110 µM
- EC50 [5]: > 200 µM
- MCC [6]: 200 µM

SMILES: O=C1C[C@H](Cc2ccccc2)N1C(=O)NCc1ccccc1
- CC50 [1]: > 250 µM

SMILES: C[C@H](NC(=O)N1C(=O)C[C@]1(Cc1ccccc1)C(=O)OC(C)(C)C)c1ccccc1
- EC50 [3]: 14 µM
- EC50 [5]: > 50 µM
- MCC [6]: 200 µM

SMILES: Nc1nc2c(ncn2COCCO)c(=O)[nH]1 [ACYCLOVIR]
- CC50 [1]: 511 µM
- EC50 [2]: 20 µM
- EC50 [3]: 111 µM
- EC50 [4]: 17 µM
- EC50 [5]: 7.1 µM
- MCC [6]: > 1200 µM

SMILES: O=c1[nH]c(=O)n([C@H]2C[C@H](O)[C@@H](CO)O2)cc1/C=C/Br [BRIVUDINE]
- CC50 [1]: 249 µM
- EC50 [2]: > 100 µM
- EC50 [3]: 103 µM
- EC50 [4]: > 100 µM
- MCC [6]: 1200 µM

SMILES: Nc1ccn(C[C@@H](CO)OCP(=O)(O)O)c(=O)n1 [CIDOFOVIR]
- EC50 [2]: 1 µM
- EC50 [4]: 0.6 µM
- MCC [6]: > 1400 µM

SMILES: Nc1nc2c(ncn2COC(CO)CO)c(=O)[nH]1 [GANCICLOVIR]
- MCC [6]: > 1500 µM
